Experimental data taken from ChEMBL document CHEMBL3430321, “Simulation of multiple ion channel block provides improved early prediction of compounds' clinical torsadogenic risk” (Cardiovasc Res, 2011).

Columns and labels:
[1] = target: Sodium channel alpha subunit; assay: Inhibition of Na channel (species unknown); type: functional
[2] = (§1) Effective free therapeutic plasma concentration (EFTPC): the concentration of unbound compund in the blood plasma at therapeutic dose (mean of range); type: ADME, organism-based; settings: human, in vivo
[3] = target: T1, Voltage-gated inwardly rectifying potassium channel KCNH2 (Homo sapiens, UniProt Q12809); assay: (§2) Inhibition of hERG K channel; type: functional
How it was run: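 IKr block assessed from concentration–response curves in HEK-293 cells stably transfected with hERG cDNA, giving IC50 values.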

[4] = target: Voltage-gated L-type calcium channel (Homo sapiens, UniProt Q13936+Q13698+Q01668+O60840); assay: Inhibition of voltage-gated L-type Ca channel (species unknown); type: functional
[5] = target: Sodium channel protein type 5 subunit alpha (Homo sapiens, UniProt Q14524); assay: Inhibition of sodium current measured using whole-cell patch clamp experiments in HEK-293 cells stably transfected with hNaV1.5 cDNA; type: functional, cell-based, HEK293
[6] = target: Voltage-dependent L-type calcium channel subunit alpha-1C (Cavia porcellus, UniProt O35505); assay: Inhibition of calcium current (ICaL) measured using whole-cell patch clamp experiments in isolated guinea pig ventricular myocytes; type: functional, tissue-based, Heart, Ventricular myocyte
[7] = target: T1, Voltage-gated inwardly rectifying potassium channel KCNH2; assay: as §2
[8] = as §1; settings: human, in vivo
[9] = target: T1, Voltage-gated inwardly rectifying potassium channel KCNH2; assay: Inhibition of potassium current (Ikr) measured using whole-cell patch clamp experiments in HEK-293 cells stable transfected with hERG cDNA; type: functional, cell-based, HEK293
How it was run: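 IKr concentration–response curves were recorded in HEK-293 cells stably expressing hERG cDNA.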

Chain of Sodium channel protein type 5 subunit alpha (Q14524 whole entry): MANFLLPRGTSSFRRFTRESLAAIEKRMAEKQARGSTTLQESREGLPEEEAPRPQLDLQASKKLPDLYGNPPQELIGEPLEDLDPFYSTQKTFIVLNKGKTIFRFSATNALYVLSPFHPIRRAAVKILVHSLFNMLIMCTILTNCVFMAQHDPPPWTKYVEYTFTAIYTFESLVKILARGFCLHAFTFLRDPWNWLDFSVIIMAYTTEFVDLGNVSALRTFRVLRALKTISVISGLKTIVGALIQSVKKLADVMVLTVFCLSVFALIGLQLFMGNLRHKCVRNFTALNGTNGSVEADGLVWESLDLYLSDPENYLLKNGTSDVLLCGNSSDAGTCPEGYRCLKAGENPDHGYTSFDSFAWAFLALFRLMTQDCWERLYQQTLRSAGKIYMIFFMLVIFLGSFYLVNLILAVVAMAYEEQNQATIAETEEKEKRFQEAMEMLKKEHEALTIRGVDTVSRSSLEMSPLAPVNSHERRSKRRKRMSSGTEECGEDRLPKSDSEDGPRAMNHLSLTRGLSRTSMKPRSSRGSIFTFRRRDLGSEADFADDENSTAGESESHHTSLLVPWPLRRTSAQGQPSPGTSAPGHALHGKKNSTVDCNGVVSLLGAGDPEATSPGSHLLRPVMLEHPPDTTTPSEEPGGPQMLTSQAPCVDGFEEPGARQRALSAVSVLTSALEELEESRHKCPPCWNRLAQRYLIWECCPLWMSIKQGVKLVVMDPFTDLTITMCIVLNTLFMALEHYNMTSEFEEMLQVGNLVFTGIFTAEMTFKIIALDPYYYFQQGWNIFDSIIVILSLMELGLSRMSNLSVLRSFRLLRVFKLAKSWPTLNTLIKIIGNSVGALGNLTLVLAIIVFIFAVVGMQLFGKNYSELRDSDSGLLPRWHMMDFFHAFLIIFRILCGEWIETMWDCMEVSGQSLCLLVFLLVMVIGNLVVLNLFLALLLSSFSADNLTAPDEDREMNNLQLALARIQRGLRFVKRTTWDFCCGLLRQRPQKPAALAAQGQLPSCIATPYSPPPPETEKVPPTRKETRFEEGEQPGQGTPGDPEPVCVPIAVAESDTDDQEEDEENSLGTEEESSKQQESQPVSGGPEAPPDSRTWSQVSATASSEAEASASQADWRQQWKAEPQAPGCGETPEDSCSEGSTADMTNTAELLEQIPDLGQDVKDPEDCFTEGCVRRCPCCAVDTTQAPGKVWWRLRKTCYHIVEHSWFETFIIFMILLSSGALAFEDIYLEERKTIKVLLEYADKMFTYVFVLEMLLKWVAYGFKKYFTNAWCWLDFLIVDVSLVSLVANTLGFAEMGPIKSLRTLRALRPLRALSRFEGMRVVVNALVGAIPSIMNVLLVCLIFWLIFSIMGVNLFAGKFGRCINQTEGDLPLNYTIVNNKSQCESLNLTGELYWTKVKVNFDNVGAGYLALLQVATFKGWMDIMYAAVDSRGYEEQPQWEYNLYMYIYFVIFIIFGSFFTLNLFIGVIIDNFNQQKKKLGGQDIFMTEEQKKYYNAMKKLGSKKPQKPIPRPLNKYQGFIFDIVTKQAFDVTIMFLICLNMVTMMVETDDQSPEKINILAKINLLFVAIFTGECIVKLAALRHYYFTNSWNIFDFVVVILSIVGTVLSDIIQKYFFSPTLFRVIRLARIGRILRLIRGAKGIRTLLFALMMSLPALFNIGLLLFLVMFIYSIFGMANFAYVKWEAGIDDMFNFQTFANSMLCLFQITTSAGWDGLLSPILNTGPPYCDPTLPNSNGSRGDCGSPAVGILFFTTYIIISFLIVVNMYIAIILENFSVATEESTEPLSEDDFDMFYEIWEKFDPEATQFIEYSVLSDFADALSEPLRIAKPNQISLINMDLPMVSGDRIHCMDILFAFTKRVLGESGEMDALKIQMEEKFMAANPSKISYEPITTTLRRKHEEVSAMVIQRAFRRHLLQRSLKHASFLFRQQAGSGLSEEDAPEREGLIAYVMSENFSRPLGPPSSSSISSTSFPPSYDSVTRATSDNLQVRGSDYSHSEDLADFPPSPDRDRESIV
Chain of Voltage-dependent L-type calcium channel subunit alpha-1C (O35505 whole entry): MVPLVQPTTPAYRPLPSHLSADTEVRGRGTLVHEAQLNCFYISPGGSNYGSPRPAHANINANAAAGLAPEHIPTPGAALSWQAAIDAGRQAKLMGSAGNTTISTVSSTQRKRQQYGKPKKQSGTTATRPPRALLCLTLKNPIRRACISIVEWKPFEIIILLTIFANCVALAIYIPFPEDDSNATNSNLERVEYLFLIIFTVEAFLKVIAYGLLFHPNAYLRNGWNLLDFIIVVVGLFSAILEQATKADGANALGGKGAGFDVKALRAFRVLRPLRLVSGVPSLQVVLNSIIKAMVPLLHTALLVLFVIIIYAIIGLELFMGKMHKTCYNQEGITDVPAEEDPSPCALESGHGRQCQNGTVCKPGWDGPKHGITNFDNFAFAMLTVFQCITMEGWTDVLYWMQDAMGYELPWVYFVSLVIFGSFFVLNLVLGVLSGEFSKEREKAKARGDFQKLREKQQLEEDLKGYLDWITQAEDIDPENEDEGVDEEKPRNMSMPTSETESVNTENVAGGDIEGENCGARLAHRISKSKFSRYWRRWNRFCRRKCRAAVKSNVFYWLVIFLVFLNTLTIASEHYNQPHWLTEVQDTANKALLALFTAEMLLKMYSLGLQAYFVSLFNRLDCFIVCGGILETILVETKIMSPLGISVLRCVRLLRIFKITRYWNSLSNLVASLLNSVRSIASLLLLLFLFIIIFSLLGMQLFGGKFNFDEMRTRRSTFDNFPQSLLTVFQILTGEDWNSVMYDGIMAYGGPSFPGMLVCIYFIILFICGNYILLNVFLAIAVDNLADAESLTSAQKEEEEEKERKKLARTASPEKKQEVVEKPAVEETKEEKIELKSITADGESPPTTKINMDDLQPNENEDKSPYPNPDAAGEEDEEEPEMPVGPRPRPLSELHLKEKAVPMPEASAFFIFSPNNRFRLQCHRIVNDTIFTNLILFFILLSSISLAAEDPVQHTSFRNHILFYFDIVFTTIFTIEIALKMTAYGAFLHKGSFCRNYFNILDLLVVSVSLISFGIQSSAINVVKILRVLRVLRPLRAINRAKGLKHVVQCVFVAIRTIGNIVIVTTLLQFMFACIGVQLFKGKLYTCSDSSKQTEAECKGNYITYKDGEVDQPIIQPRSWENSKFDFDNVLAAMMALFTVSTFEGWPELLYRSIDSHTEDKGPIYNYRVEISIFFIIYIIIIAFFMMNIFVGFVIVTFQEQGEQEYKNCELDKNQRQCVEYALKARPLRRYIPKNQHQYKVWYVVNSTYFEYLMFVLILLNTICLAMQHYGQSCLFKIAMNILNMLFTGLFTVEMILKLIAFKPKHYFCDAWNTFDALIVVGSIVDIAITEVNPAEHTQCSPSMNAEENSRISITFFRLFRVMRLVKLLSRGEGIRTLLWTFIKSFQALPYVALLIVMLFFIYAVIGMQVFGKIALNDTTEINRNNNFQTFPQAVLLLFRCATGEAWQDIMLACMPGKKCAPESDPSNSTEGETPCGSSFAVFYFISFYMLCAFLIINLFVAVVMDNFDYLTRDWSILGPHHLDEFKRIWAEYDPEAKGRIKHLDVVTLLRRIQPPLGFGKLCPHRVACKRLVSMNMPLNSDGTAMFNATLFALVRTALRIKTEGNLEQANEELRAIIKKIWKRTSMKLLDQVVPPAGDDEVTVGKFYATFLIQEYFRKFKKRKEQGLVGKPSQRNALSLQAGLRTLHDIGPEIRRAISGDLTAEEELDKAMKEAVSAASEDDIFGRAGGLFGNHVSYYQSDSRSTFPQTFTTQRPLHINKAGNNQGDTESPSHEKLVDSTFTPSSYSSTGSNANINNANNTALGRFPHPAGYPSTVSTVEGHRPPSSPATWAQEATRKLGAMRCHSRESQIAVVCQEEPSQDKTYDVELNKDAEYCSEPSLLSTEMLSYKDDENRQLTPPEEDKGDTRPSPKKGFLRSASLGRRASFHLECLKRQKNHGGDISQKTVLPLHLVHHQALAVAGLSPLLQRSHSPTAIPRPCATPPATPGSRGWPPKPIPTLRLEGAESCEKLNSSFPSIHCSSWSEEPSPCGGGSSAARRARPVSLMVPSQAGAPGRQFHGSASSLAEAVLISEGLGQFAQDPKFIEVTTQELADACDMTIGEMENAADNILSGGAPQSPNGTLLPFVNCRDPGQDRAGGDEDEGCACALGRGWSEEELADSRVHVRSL

Structure (SMILES)	IC50 [1] [µM]	EFTPC [2] [nM]	other results
C1CCC2(C1)C1CN(CC3CC3)CC2CN(CC2CC2)C1	20	80	IC50 [3]: 2.5 µM
CC[C@H]1[C@@H]2C[C@H]3[C@@H]4N(C)c5ccccc5[C@]45C[C@@H]([C@@H]2[C@H]5O)N3[C@@H]1O [AJMALINE]	[…]	900	IC50 [3]: 1.04 µM
CN(C)CCC=C1c2ccccc2CCc2ccccc21 [AMITRIPTYLINE]	20		IC50 [4]: 11.6 µM
CC(C)COCC(CN(Cc1ccccc1)c1ccccc1)N1CCCC1 (centres undefined) [BEPRIDIL]		21.5	IC50 [5]: 3.7 µM; IC50 [6]: 0.211 µM
CN(C)CCCN1c2ccccc2Sc2ccc(Cl)cc21 [CHLORPROMAZINE]	4.3	20.5	
c1ccc(C2(c3ccccc3)CC2C2=NCCN2)cc1 (centres undefined) [CIFENLINE]	7.8	739	IC50 [4]: 30 µM
COc1cc(N)c(Cl)cc1C(=O)NC1CCN(CCCOc2ccc(F)cc2)CC1OC (centres undefined) [CISAPRIDE]		3.75	IC50 [5]: 14.7 µM
CNCCCN1c2ccccc2CCc2ccccc21 [DESIPRAMINE]		67.5	
COc1ccc([C@@H]2Sc3ccccc3N(CCN(C)C)C(=O)[C@@H]2OC(C)=O)cc1 [DILTIAZEM]	9	87.5	
CN(CCOc1ccc(NS(C)(=O)=O)cc1)CCc1ccc(NS(C)(=O)=O)cc1 [DOFETILIDE]	300	1.2	
COCCCC/C(=N\OCCN)c1ccc(C(F)(F)F)cc1 [FLUVOXAMINE]		196	IC50 [6]: 4.9 µM
O=C(CCCN1CCC(O)(c2ccc(Cl)cc2)CC1)c1ccc(F)cc1 [HALOPERIDOL]		2.4	
CN(C)CCCN1c2ccccc2CCc2ccccc21 [IMIPRAMINE]	3.6	70.5	IC50 [4]: 8.3 µM
Cc1cccc(C)c1OCC(C)N (centres undefined) [MEXILETINE]			IC50 [7]: > 10 µM
COCC(=O)O[C@]1(CCN(C)CCCc2nc3ccccc3[nH]2)CCc2cc(F)ccc2[C@@H]1C(C)C [MIBEFRADIL]		9	
COC(=O)C1=C(C)NC(C)=C(C(=O)OC)C1c1ccccc1[N+](=O)[O-] [NIFEDIPINE]			EFTPC [8]: 5.4 nM
CCOC(=O)C1=C(C)NC(C)=C(C(=O)OC)C1c1cccc([N+](=O)[O-])c1 (centres undefined) [NITRENDIPINE]	36	1.56	
O=C1NC(=O)C(c2ccccc2)(c2ccccc2)N1 [PHENYTOIN]		4250	IC50 [5]: 49 µM
O=c1[nH]c2ccccc2n1C1CCN(CCCC(c2ccc(F)cc2)c2ccc(F)cc2)CC1 [PIMOZIDE]	0.054	0.55	
CC(Cc1ccccc1)NCCC(c1ccccc1)c1ccccc1 (centres undefined) [PRENYLAMINE]		13	IC50 [5]: 2.52 µM; IC50 [9]: 0.065 µM; IC50 [6]: 1.24 µM
CC(C)NCC(O)COc1cccc2ccccc12 (centres undefined) [PROPRANOLOL]		19	
Cc1nc2n(c(=O)c1CCN1CCC(c3noc4cc(F)ccc34)CC1)CCCC2 [RISPERIDONE]		1.21	
O=C1NCCN1CCN1CCC(c2cn(-c3ccc(F)cc3)c3ccc(Cl)cc23)CC1 [SERTINDOLE]	2.3	0.8	IC50 [4]: 8.9 µM
CC(C)(C)c1ccc(C(O)CCCN2CCC(C(O)(c3ccccc3)c3ccccc3)CC2)cc1 (centres undefined) [TERFENADINE]		4.55	
CSc1ccc2c(c1)N(CCC1CCCCN1C)c1ccccc1S2 (centres undefined) [THIORIDAZINE]		593.5	
